Assay results of several laboratories.
Protocols differ between the studies behind these lines.
Target: MAP kinase-interacting serine/threonine-protein kinase 2 (MKNK2, Homo sapiens, UniProt Q9HBH9)

| Structure (SMILES) | test | setting | measurement | value |
| --- | --- | --- | --- | --- |
| O=c1[nH]c2ccccc2n1C1CCN(Cc2ccc(-c3[nH]c4cc5ncnc5cc4nc3-c3ccccc3)cc2)CC1 | cell-free assay | 0.5 µM | remaining signal | 98.7% |
| N#CC1(c2ccccn2)CCN(Cc2cc(C(=O)O)c(=O)n3ccccc23)CC1 | cell-free assay, competition with immobilised ligand | 1 µM | remaining binding | 85% |
| COc1ncccc1-c1cnn2ccc(N3CCN(C(=O)OC(C)C)CC3)nc12 | binding, competition with immobilised ligand | 1 µM | remaining binding | 100% |
| Cc1nn(C)cc1-c1nc2c(N3CCN(Cc4ccc(Cl)cc4)CC3)c(Cl)cnc2[nH]1 | binding, competition with immobilised ligand | 1 µM | remaining binding | 46% |
| CC(C)(C)c1cc(C=C(C#N)C#N)cc(Br)c1O | enzyme activity, inhibitor | 0.5 µM | remaining activity | 100% |
| C#Cc1n[nH]c2c(-c3cn(C(C)c4ccccn4)c(=O)[nH]c3=O)cc(F)cc12 (stereo not shown) | enzyme activity, inhibitor | 1 µM | inhibition | 9.9% |
| COc1cc(Nc2ncc(F)c(Nc3ccc4c(n3)NC(=O)C(C)(C)O4)n2)cc(OC)c1OC | binding, competition with immobilised ligand | 10 µM | inhibition | 100% |
| Nc1ncc(-c2nc(N3CCOCC3)nc(N3CCOCC3)n2)c(C(F)F)n1 | binding, competition with immobilised ligand | 10 µM | remaining binding | 56% |
| Cn1cncc1[C@](O)(COc1ccc(C#N)cc1-c1ccc(OC(F)(F)F)cc1)c1ccc(C#N)cc1 | cell-free assay, competition with immobilised ligand | 1 µM | remaining binding | 85% |
| C#Cc1n[nH]c2c(-c3cn([C@@H](C)c4ccccc4)c(=O)[nH]c3=O)cc(F)cc12 | enzyme activity, inhibitor | 0.1 µM | inhibition | -7.9% |
